Calls of active or inactive are those of the source. The calls are words filed in the database; no cut-off is given here.
Columns and labels:
[1] = tested on: HT-29; assay: Induction of ROS generation in human HT-29 cells at 1 uM by CM-H2DCFDA fluorescent probe based flow cytometry analysis (reference value: 0.528%); format: functional
[2] = tested on: HT-29; assay: Induction of cell cycle arrest in human HT-29 cells assessed as accumulation of cells at G0/G1 phase at 1 uM incubated for 24 hrs by RNase/PI staining based flow cytometry analysis (reference value: 50.206%); format: functional
[3] = tested on: HT-29; assay: Inhibition of GSK-3beta protein expression in human HT-29 cells at 1 uM incubated for 72 hrs by Western blot analysis; format: functional, cell-based
[4] = tested on: HT-29; assay: Inhibition of APC protein expression in human HT-29 cells at 1 uM incubated for 72 hrs by Western blot analysis; format: functional, cell-based
[5] = tested on: HT-29; assay: Inhibition of beta-actin protein expression in human HT-29 cells at 1 uM incubated for 72 hrs by Western blot analysis; format: functional, cell-based
[6] = tested on: HT-29; assay: Induction of cell cycle arrest in human HT-29 cells assessed as accumulation of cells at G0/G1 phase at 4 uM incubated for 24 hrs by RNase/PI staining based flow cytometry analysis (reference value: 50.206%); format: functional
[7] = tested on: HT-29; assay: Inhibition of TAB-182 protein expression in human HT-29 cells at 4 uM incubated for 72 hrs by Western blot analysis; format: functional, cell-based
[8] = tested on: HT-29; assay: Inhibition of PI3K-p85 protein expression in human HT-29 cells at 4 uM incubated for 72 hrs by Western blot analysis; format: functional, cell-based
[9] = tested on: HT-29; assay: Inhibition of GSK-3beta protein expression in human HT-29 cells at 4 uM incubated for 72 hrs by Western blot analysis; format: functional, cell-based
[10] = tested on: HT-29; assay: Inhibition of AXIN-1 protein expression in human HT-29 cells at 4 uM incubated for 72 hrs by Western blot analysis; format: functional, cell-based
[11] = tested on: HT-29; assay: Inhibition of beta-catenin protein expression in human HT-29 cells at 4 uM incubated for 72 hrs by Western blot analysis; format: functional, cell-based
[12] = tested on: HT-29; assay: Induction of ROS generation in human HT-29 cells at 4 uM by CM-H2DCFDA fluorescent probe based flow cytometry analysis (reference value: 0.528%); format: functional
[13] = tested on: HT-29; assay: Induction of mitochondrial ROS generation in human HT-29 cells at 4 uM by MitoSOX red dye based flow cytometry analysis; format: functional, cell-based
In short: (§1)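 Mitochondrial superoxide in HT-29 cells was read with the mitochondria-localizing MitoSOX Red probe after treatment at 1, 2 or 4 μM. Flow cytometry histograms were acquired on 10,000 cells, and results were expressed as mean fluorescence intensity. Versus control, significance was tested by one-way ANOVA with Tukey's post hoc test.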

[14] = biological target: T1, Catenin beta-1 (Homo sapiens) (UniProt P35222); assay: Inhibition of beta-catenin phosphorylation in human HT-29 cells at 4 uM incubated for 72 hrs by Western blot analysis; format: cell-based
T1 sequence (whole entry): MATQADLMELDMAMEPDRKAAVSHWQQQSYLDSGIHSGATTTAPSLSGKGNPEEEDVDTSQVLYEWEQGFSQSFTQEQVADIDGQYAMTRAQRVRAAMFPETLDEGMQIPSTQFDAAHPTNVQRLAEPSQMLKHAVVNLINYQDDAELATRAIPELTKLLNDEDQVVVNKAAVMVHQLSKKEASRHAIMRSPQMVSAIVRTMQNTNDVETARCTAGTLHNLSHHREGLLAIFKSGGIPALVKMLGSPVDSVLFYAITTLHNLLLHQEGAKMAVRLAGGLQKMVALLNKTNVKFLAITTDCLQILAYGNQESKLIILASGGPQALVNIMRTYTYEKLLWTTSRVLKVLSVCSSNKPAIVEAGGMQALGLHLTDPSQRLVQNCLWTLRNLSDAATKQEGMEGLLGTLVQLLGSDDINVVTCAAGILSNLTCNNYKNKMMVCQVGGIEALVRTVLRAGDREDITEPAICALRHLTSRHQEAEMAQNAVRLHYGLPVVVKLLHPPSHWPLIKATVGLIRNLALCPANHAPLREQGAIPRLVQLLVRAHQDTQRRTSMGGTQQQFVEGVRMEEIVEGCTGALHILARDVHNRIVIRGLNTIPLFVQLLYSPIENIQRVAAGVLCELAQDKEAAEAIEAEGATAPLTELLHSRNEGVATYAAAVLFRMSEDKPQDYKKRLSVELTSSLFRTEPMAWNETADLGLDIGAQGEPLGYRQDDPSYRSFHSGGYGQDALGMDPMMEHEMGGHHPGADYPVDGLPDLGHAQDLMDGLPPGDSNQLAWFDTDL

[15] = biological target: 182 kDa tankyrase-1-binding protein (Homo sapiens) (UniProt Q9C0C2); assay: Inhibition of TAB-182 phosphorylation in human HT-29 cells at 2 uM incubated for 72 hrs by Western blot analysis; format: cell-based
Chain of 182 kDa tankyrase-1-binding protein (Homo sapiens) (Q9C0C2 whole entry): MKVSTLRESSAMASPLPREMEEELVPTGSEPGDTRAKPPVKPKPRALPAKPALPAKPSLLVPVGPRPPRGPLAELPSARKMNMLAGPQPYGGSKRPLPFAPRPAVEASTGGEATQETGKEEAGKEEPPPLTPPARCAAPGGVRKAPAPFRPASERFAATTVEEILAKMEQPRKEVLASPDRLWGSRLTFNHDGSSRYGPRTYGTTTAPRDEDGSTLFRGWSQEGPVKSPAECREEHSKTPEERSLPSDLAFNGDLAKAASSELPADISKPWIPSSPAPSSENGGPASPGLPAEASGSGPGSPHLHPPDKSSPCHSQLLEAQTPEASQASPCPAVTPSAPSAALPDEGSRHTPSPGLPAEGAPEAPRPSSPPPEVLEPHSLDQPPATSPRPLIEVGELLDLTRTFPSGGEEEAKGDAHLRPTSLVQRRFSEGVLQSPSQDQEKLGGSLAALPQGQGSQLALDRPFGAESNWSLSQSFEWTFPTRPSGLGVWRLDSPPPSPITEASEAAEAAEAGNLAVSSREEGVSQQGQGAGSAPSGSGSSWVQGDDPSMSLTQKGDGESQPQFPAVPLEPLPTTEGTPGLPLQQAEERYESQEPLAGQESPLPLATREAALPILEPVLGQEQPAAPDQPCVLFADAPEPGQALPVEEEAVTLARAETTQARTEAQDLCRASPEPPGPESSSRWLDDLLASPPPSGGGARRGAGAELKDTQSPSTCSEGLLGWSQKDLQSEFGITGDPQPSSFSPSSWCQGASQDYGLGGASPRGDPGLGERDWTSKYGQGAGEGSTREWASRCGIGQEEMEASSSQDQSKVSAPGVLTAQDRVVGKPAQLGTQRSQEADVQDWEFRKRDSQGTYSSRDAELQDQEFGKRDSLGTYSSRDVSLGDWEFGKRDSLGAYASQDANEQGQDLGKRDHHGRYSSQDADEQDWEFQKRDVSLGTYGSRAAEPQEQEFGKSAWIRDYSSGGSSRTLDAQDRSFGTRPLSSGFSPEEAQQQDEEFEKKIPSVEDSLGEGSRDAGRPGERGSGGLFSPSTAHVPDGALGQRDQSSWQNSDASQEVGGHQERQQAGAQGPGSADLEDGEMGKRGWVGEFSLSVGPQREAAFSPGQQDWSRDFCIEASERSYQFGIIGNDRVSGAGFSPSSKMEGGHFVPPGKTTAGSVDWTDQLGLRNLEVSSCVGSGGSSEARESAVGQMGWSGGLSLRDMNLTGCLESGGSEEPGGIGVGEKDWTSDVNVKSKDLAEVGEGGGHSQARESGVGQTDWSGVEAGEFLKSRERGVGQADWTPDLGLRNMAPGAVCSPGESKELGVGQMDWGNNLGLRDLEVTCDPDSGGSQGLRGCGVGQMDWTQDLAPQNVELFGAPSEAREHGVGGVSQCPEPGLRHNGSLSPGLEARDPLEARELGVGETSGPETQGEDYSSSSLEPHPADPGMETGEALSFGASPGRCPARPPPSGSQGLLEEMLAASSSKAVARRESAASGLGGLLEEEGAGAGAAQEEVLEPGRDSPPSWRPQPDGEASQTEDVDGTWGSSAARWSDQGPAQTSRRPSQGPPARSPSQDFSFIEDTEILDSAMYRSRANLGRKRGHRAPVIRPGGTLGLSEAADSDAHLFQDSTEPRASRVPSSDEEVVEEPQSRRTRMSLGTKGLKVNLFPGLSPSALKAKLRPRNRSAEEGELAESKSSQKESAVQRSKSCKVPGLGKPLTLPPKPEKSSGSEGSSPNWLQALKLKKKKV

[16] = tested on: HT-29; assay: Inhibition of beta-actin protein expression in human HT-29 cells at 2 uM incubated for 72 hrs by Western blot analysis; format: functional, cell-based
[17] = tested on: HT-29; assay: Induction of mitochondrial ROS generation in human HT-29 cells at 2 uM by MitoSOX red dye based flow cytometry analysis; format: functional, cell-based; in short: as §1
[18] = tested on: HT-29; assay: Induction of cell cycle arrest in human HT-29 cells assessed as accumulation of cells at G0/G1 phase at 2 uM incubated for 24 hrs by RNase/PI staining based flow cytometry analysis (reference value: 50.206%); format: functional
[19] = tested on: HT-29; assay: Inhibition of AXIN-1 protein expression in human HT-29 cells at 2 uM incubated for 72 hrs by Western blot analysis; format: functional, cell-based
[20] = tested on: HT-29; assay: Induction of cell cycle arrest in human HT-29 cells assessed as accumulation of cells at S phase at 2 uM incubated for 24 hrs by RNase/PI staining based flow cytometry analysis (reference value: 17.934 %); format: functional
[21] = tested on: HT-29; assay: Inhibition of pan-AKT protein expression in human HT-29 cells at 2 uM incubated for 72 hrs by Western blot analysis; format: functional, cell-based
[22] = tested on: HT-29; assay: Inhibition of APC protein expression in human HT-29 cells at 2 uM incubated for 72 hrs by Western blot analysis; format: functional, cell-based
[23] = tested on: HT-29; assay: Downregulation of TAB-182 protein expression in human HT-29 cells at 2 uM by immunostaining based confocal microscopic analysis; format: functional, cell-based
[24] = tested on: HT-29; assay: Inhibition of beta-catenin protein expression in human HT-29 cells at 2 uM incubated for 72 hrs by Western blot analysis; format: functional, cell-based
[25] = tested on: HT-29; assay: Induction of cell cycle arrest in human HT-29 cells assessed as accumulation of cells at G2/M phase at 2 uM incubated for 24 hrs by RNase/PI staining based flow cytometry analysis (reference value: 23.695 %); format: functional
[26] = tested on: HT-29; assay: Induction of cell cycle arrest in human HT-29 cells assessed as accumulation of cells at subG1 phase at 2 uM incubated for 24 hrs by RNase/PI staining based flow cytometry analysis (reference value: 1.798%); format: functional
[27] = tested on: HT-29; assay: Inhibition of PI3K-p85 protein expression in human HT-29 cells at 2 uM incubated for 72 hrs by Western blot analysis; format: functional, cell-based
[28] = tested on: HT-29; assay: Inhibition of GSK-3beta protein expression in human HT-29 cells at 2 uM incubated for 72 hrs by Western blot analysis; format: functional, cell-based

Q: What does the source list for COc1ccc(-n2c(SCCc3c[nH]c4ccccc34)nnc2-c2ccncc2)cc1?
A: Activity [1]: 15.334%; Activity [2]: 59.672%; inhibition [3]: Active; inhibition [4]: Active; inhibition [5]: Active

Q: With COc1cccc(-n2c(SCCc3c[nH]c4ccccc34)nnc2-c2ccncc2)c1 as the compound, how does the Activity [6] read?
A: Its Activity is 42.657%.

Q: And the inhibition [7]?
A: Its inhibition is “Active”.

Q: And the inhibition [8]?
A: Its inhibition is “Active”.

Q: What about the inhibition [9] of the same compound?
A: The inhibition was “Active”.

Q: And the inhibition [10]?
A: The inhibition was “Active”.

Q: And the inhibition [11]?
A: The inhibition was “Active”.

Q: And the Activity [12]?
A: Its Activity is 2.467%.

Q: And the Activity [13]?
A: The Activity was “Active”.

Q: And the inhibition [14]?
A: The inhibition was “Active”.

Q: Which results are given for Fc1ccccc1-n1c(SCCc2c[nH]c3ccccc23)nnc1-c1ccncc1?
A: inhibition [15]: Active; inhibition [16]: Active; Activity [17]: Active; Activity [18]: 67.66%; inhibition [19]: Active; Activity [20]: 7.976%; inhibition [21]: Active; inhibition [22]: Active; Activity [23]: Active; inhibition [24]: Active; Activity [25]: 18.982%; Activity [26]: 0.854%; inhibition [27]: Active; inhibition [28]: Active

From ChEMBL document CHEMBL5257059, “Pyridine-Based 1,2,4-Triazolo-Tethered Indole Conjugates Potentially Affecting TNKS and PI3K in Colorectal Cancer” (ACS Med Chem Lett, 2023)
